The values below come from ChEMBL document CHEMBL3593173, “Discovery of novel N-(5-(tert-butyl)isoxazol-3-yl)-N'-phenylurea analogs as potent FLT3 inhibitors and evaluation of their activity against acute myeloid leukemia in vitro and in vivo” (Bioorg Med Chem, 2015).

Converted amounts (≈) assume the structure as drawn. The source made the active and inactive calls. No cut-off for these calls is given here.

Data set [1] concerns MV4-11. Put plainly: Induction of apoptosis in human MV4-11 cells assessed as early apoptotic cells level at 100 nM incubated for 48 hrs by Annexin V-FITC labeling based flow cytometry (reference value: 3.54%). The class given is functional. (In flow cytometry, cells or beads pass a laser one at a time.)
Data set [2] concerns MV4-11. Put plainly: Cytotoxicity against human MV4-11 cells incubated for 72 hrs by MTT assay. The class given is functional, cell-based. Particulars: MV4-11, 72 h. Put shortly: (§1)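 Leukemia cells were grown with 10% FBS at 37 °C in 5% CO₂; MV4-11 was kept in IMDM. Cells were seeded at 1–4 × 10⁴ per well, and an equal volume of medium containing increasing inhibitor concentrations was added. MTT was added for 2–4 h, formazan was dissolved in DMSO, and OD was read at 570 nm to derive IC50.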
In general terms: Formazan colour is commonly taken as a measure of viable cells.

A further data set deals with HepG2. Description: Growth inhibition of human HepG2 cells incubated for 72 hrs by MTT assay. It counts as functional, cell-based. Particulars: HepG2, 72 h. In a few lines:
(§2)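 Non-leukemia lines were grown in RPMI 1640 or DMEM with 10% FBS at 37 °C in 5% CO₂. Cells were seeded at 2–5 × 10³ per well and incubated 24 h, then treated with diluted inhibitors for 72 h. MTT was added for 2–4 h, formazan was dissolved in DMSO, and OD was read at 570 nm to derive IC50.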

The next data set has as its system HCT-116. Put plainly: Growth inhibition of human HCT116 cells incubated for 72 hrs by MTT assay. It counts as functional, cell-based. Particulars: HCT-116, 72 h. Put shortly:
as §2

A further data set relates to U-251. Put plainly: Growth inhibition of human U251 cells incubated for 72 hrs by MTT assay. It counts as functional, cell-based. Particulars: U-251, 72 h. In a few lines: as §2
Data set [3] in a line: Solubility in SPSS. The class given is physicochemical.
The subject of data set [4] is MV4-11. Put plainly: Induction of apoptosis in human MV4-11 cells assessed as early apoptotic cells level at 10 nM incubated for 48 hrs by Annexin V-FITC labeling based flow cytometry (reference value: 3.54%). It counts as functional.
The nature of data set [5]: Apparent half life in Sprague-Dawley rat at 30 mg/kg, po after 15 mins to 24 hrs by HPLC method. It counts as ADME, organism-based. Particulars: in vivo, read-out: t1/2(app) (converted). In a few lines: (§3)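 Sprague–Dawley rats (n = 3) fasted overnight, then given a single 30 mg/kg oral gavage dose in 25% PEG400, 5% DMSO and 70% distilled water. Heparinized blood was drawn at 15 min, 30 min, 1, 2, 4, 6, 12 and 24 h, and plasma was separated by centrifugation. Plasma levels were measured by liquid–liquid extraction and HPLC.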

The test system of data set [6] is MV4-11. Put plainly: Induction of apoptosis in human MV4-11 cells assessed as late apoptotic cells level at 1 nM incubated for 48 hrs by Annexin V-FITC labeling based flow cytometry (reference value: 6.61%). It counts as functional.
Another data set has as its system A549. Description: Growth inhibition of human A549 cells incubated for 72 hrs by MTT assay. As to conditions: A549, 72 h. The class given is functional, cell-based. In a few lines: as §2
The test system of data set [7] is MV4-11. Put plainly: Induction of apoptosis in human MV4-11 cells assessed as viable cells at 100 nM incubated for 48 hrs by Annexin V-FITC labeling based flow cytometry (reference value: 86.1%). It counts as functional. Particulars: MV4-11, 48 h, read-out: Activity.
A short description of data set [8]: Solubility in PBS solution. It counts as physicochemical.
The nature of data set [9]: Solubility in EtOH solution. The class given is physicochemical.
The next data set concerns K562. Put plainly: Growth inhibition of human K562 cells incubated for 72 hrs by MTT assay. As to conditions: K562, 72 h. It counts as functional, cell-based. Put shortly: as §1
The test system of data set [10] is MV4-11. Description: Antitumor activity against FLT3-ITD bearing human MV4-11 cells xenografted in NOD-SCID mouse assessed as induction of complete tumor regression at 60 mg/kg/day, po. It counts as functional, organism-based. In a few lines: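 MV4-11 cells in exponential growth were washed three times in serum-free medium, resuspended at 1 × 10⁸ cells/mL and injected subcutaneously into NOD-SCID mice aged 5–6 weeks. At 100–200 mm³, tumors were randomized into 4 groups of 6. Dosing was 10, 30 or 60 mg/kg/d, or vehicle (25% PEG400 plus 5% DMSO in water), by oral gavage once daily. Tumor volume was measured every 3 days, and body weight and toxicity signs were monitored.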
In general terms: In xenograft studies the graft and the host belong to different species.

Data set [11] is described as follows: Clearance in Sprague-Dawley rat at 30 mg/kg, po after 15 mins to 24 hrs by HPLC method. The class given is ADME, organism-based. As to conditions: in vivo. Put shortly:
as §3

Data set [12] in a line: Solubility in water. The class given is physicochemical.

`COc1ccn2cc(-c3ccc(NC(=O)Nc4cc(C(C)(C)C)on4)cc3)nc2c1`: the Activity in the data set with MV4-11 [1] is given as 6.88%; with MV4-11 [4], 7.42%; in the data set with MV4-11 [6] it was 12.1%. For the same compound, the half-inhibitory concentration (IC50) is 0.00284 µM in the data set with MV4-11 [2]; over 20 µM in the data set on HepG2; over 20 µM in the data set on HCT-116; over 20 µM in the data set on U-251; 5.61 µM in the data set on A549; over 20 µM in the data set with K562. In addition, the solubility in data set [3] was 1.47 µg/mL (≈ 3.63 µM); in data set [8], 36.6 µg/mL (≈ 90.3 µM); in data set [9] it was 3150 µg/mL (≈ 7770 µM); in [12], 304 µg/mL (≈ 749 µM). Also, the half-life in data set [5] is 4.86 h. Further, the viability at 0.1 µM with MV4-11 [7] came to 54.8%. Moreover, the result in the data set with MV4-11 [10] was Active. This compound also showed an apparent clearance CL/F in data set [11] of 33.5 mL/min/kg.

A word on the IC50: it is the concentration needed to halve the response being measured. Low readings indicate inhibition by little substance, high ones a need for much substance. In general, solubility refers to how much of the substance goes into solution per volume. High values mean much dissolved substance, low ones little dissolved substance. One may read the CL/F as clearance divided by bioavailability, as obtained after extravascular dosing.
